Published values pooled from the literature.
Read-out: cell growth or viability

The IC50 of COc1cc(OC)c2c(=O)cc(-c3ccc(C(F)(F)F)cc3)oc2c1-c1c(OC)cc(OC)c2c(=O)cc(-c3ccc(C(F)(F)F)cc3)oc12 is reported as over 200 µM (HS27; MTT; 24 h).
With O=C(O)/C=C/c1ccc(O)cc1 the IC50 was over 50 µM (A-375; MTT).
With COc1cc(C)c(-c2c(C)cc(OC)c3c(=O)cc(-c4ccc(N(C)C)cc4)oc23)c2oc(-c3ccc(N(C)C)cc3)cc(=O)c12 the IC50 was 180 µM (HS27; MTT).
C/C=C(/C)C(=O)OC[C@H]1[C@@H](Cc2ccc(C(F)(F)F)cc2)CO[C@@H]1c1ccc(OC)c(OC)c1 gave an IC50 of 20.1 µM (rat VSMC; resazurin; 48 h).
With Cc1ccc2c(Br)cc(Br)c(O)c2n1 the IC50 was over 150 µM (BEL-7404; MTT; 48 h).
With COc1cc(C)c(-c2c(C)cc(OC)c3c(=O)cc(-c4ccccc4)oc23)c2oc(-c3ccccc3)cc(=O)c12 the IC50 was over 200 µM (HS27; MTT; 24 h).
Cc1ccc2nc(-c3ccco3)[nH]c2c1 gave an IC50 of over 100 µM (MDA-MB-231; MTT; 48 h).
With COC(=O)CN=c1scc(-c2ccccc2)n1-c1ccccc1 the IC50 was over 100 µM (Panc 04.03; MTT; 72 h).
COc1cc(-c2ncn(/C=C\C(=O)OC(C)C)n2)cc(C(F)(F)F)c1 has an IC50 of 0.474 µM (Mono-Mac-1; 72 h).
COc1c2ccoc2c(OCC=C(C)C)c2oc(=O)ccc12 gave an IC50 of over 100 µM (MRC5; MTT; 72 h).
With COC(=O)CN=c1scc(-c2ccccc2)n1-c1ccccc1[N+](=O)[O-] the IC50 was 22.1 µM (Panc 04.03; MTT; 72 h).
The IC50 of COc1ccc(-c2cc(=O)c3c(OC)cc(C)cc3o2)cc1 is reported as over 200 µM (HS27; MTT; 24 h).
C#Cc1cccc(Nc2ncnc3cc(OCCOC)c(OCCOC)cc23)c1 has an IC50 of 4.14 µM (A-375; MTT).
The IC50 of CCCCC[C@H](O)CC(=O)CCc1ccc(O)c(OC)c1 is reported as 303 µM (MRC5; SRB).
For CCOc1cc(-c2nc3ccccc3[nH]2)ccc1O, the IC50 was 48.3 µM (MDA-MB-231; MTT; 48 h).
For COc1ccc(C[C@H]2CO[C@H](c3ccc(OC)c(OC)c3)[C@H]2COC(=O)CC(C)C)cc1OC, the IC50 was 31 µM (rat VSMC; resazurin; 48 h).
Nc1nc(Nc2ccc3c(c2)CC[C@@H](N2CCCC2)CC3)nn1-c1cc2c(nn1)-c1ccccc1CCC2 has an IC50 of 2.24 µM (CMK; trypan blue; 72 h).
Oc1c(Br)cc(Br)c2cccnc12 has an IC50 of 68.1 µM (BEL-7404; MTT; 48 h).
For COc1cc(C)c(-c2c(C)cc(OC)c3c(=O)cc(-c4ccc(Br)cc4)oc23)c2oc(-c3ccc(Br)cc3)cc(=O)c12, the IC50 was over 200 µM (HS27; MTT; 24 h).
Oc1ccc(Nc2nc(-c3ccc(Cl)cc3)cs2)cc1 gave an IC50 of over 100 µM (FF2441; MTS; 24 h).
Clc1ccc(-c2nc3ccccc3n2Cc2ccccc2)cc1 has an IC50 of 35 µM (MDA-MB-231; MTT).
For COc1cccc2c1C(=O)c1c(O)c3c(c(O)c1C2=O)C[C@@](O)(C(=O)CO)C[C@@H]3O[C@H]1C[C@H](N)[C@H](O)[C@H](C)O1, the IC50 was 0.98 µg/mL (LLC-PK11; neutral red; 48 h).
For COc1ccc([C@H]2OC[C@H](Cc3ccc(C(C)(C)C)cc3)[C@@H]2CO)cc1OC, the IC50 was 5 µM (rat VSMC; resazurin; 48 h).
CCOc1cc(OCC)cc(C(=O)O[C@@H]2CN3Cc4c(cc5c(c4OC)OCO5)[C@@]24C=C[C@H](OC)C[C@@H]34)c1 gave an IC50 of over 10 µM (MRC5; WST-1).
With COC(=O)CN=c1scc(-c2ccccc2)n1-c1ccc(OC)cc1 the IC50 was 75.2 µM (Panc 04.03; MTT; 72 h).
For CC(=O)c1cccc(N=Nc2c(C(=O)O)cc(O)c(O)c2O)c1, the IC50 was 11.9 µM (A-375; MTT).
CCOc1cc(-c2nc3ccc(C)cc3[nH]2)ccc1O has an IC50 of over 100 µM (MDA-MB-231; MTT; 48 h).
c1ccc(-c2ccccn2)nc1 gave an IC50 of over 50 µM (BEL-7404; MTT; 48 h).
The IC50 of COC(=O)CN=c1scc(-c2ccccc2)n1-c1ccc(Cl)cc1 is reported as 52.1 µM (Panc 04.03; MTT; 72 h).
The IC50 of COc1ccc(-c2cc(=O)c3c(OC)cc(C)c(-c4c(C)cc(OC)c5c(=O)cc(-c6ccc(OC)cc6)oc45)c3o2)cc1 is reported as over 200 µM (HS27; MTT; 24 h).
C=CCn1c(-c2ccc([N+](=O)[O-])cc2)nc2ccc(C)cc21 gave an IC50 of over 100 µM (MDA-MB-231; MTT).
COC(=O)CN=c1scc(-c2ccccc2)n1-c1ccc(C)cc1 gave an IC50 of 50.3 µM (Panc 04.03; MTT; 72 h).
COc1cc(C)cc2oc(-c3cccc(Br)c3)cc(=O)c12 has an IC50 of 104 µM (HS27; MTT; 24 h).
The IC50 of c1cnc2c(c1)ccc1cccnc12 is reported as over 50 µM (BEL-7404; MTT; 48 h).
With CC(=O)O[C@H]1C(=O)[C@@]2(C)[C@H]([C@H](OC(=O)c3ccccc3)[C@]3(O)C[C@H](OC(=O)[C@H](O)[C@@H](NC(=O)c4ccccc4)c4ccccc4)C(C)=C1C3(C)C)[C@]1(OC(C)=O)CO[C@@H]1C[C@@H]2O the IC50 was 1.38 µM (MDA-MB-231; MTT).
COc1cc(OC)c2c(=O)cc(-c3ccccc3Br)oc2c1 gave an IC50 of over 200 µM (HS27; MTT; 24 h).
The IC50 of Cc1ccc2nc(-c3ccc4c(c3)OCO4)[nH]c2c1 is reported as over 100 µM (MDA-MB-231; MTT; 48 h).
For Oc1c(I)cc(I)c2cccnc12, the IC50 was over 100 µM (BEL-7404; MTT; 48 h).
COC(=O)CN=c1scc(-c2ccccc2)n1-c1ccccc1OC has an IC50 of 52.2 µM (Panc 04.03; MTT; 72 h).
Cc1ccc2nc(-c3c4ccccc4cc4ccccc34)[nH]c2c1 has an IC50 of 36.8 µM (MDA-MB-231; MTT; 48 h).
